The text below walks through data of ChEMBL document CHEMBL1221232, “Synthesis and biological activity of 4''-O-acyl derivatives of 14- and 15-membered macrolides linked to omega-quinolone-carboxylic unit” (Bioorg Med Chem, 2010).

Each structure is given as a SMILES string. In brackets after ≈: the same amount, converted by molar mass. A value given as a limit tells only on which side of the number the result lay.

Data set [1] concerns Staphylococcus aureus. Description: Antibacterial activity against erythromycin-sensitive Staphylococcus aureus ATCC 13709 by broth microdilution method. It counts as functional. An outline of the steps: (§1)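 MIC by CLSI broth microdilution. Inocula from agar-grown cultures: chocolate agar for H. influenzae, Columbia agar with 5% sheep blood for M. catarrhalis, Mueller-Hinton agar for S. aureus. Read as minimum inhibitory concentration in µg/mL.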

For data set [2], the system named is Staphylococcus aureus. Description: Antibacterial activity against efflux-mediated macrolide resistance Staphylococcus aureus PK1 by broth microdilution method. The data set is classed as functional. In short, it runs like this:
(§2)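 MIC by CLSI broth microdilution. Staphylococci were grown on Mueller-Hinton agar before testing. The MIC is the lowest concentration inhibiting growth.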

In data set [3] the test system is Streptococcus pneumoniae. Kind of data set: Antibacterial activity against efflux-mediated macrolide resistance Streptococcus pneumoniae Ci137 by broth microdilution method. It counts as functional. An outline of the steps: (§3)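 MIC by CLSI broth microdilution, except that the streptococcal medium used 5% horse serum in place of lysed blood. Streptococcal inocula came from Columbia agar with 5% sheep blood. The MIC is the lowest concentration inhibiting growth.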
In general terms: Dilution methods test growth across graded concentrations, often in twofold steps.

In data set [4] the test system is Streptococcus pyogenes. Kind of data set: Antibacterial activity against efflux-mediated macrolide resistance Streptococcus pyogenes 2 by broth microdilution method. The data set is classed as functional. An outline of the steps:
as §3

The test system of data set [5] is Staphylococcus aureus. Description: Antibacterial activity against macrolide, licosamide and streptogramin inducible-resistance Staphylococcus aureus 90256 by broth microdilution method. It counts as functional. In short, it runs like this:
as §2

Data set [6] relates to Streptococcus pneumoniae. Description: Antibacterial activity against inducible resistance to macrolide and constitutive resistance to lincosamide Streptococcus pneumoniae 134 GR M by broth microdilution method. The data set is classed as functional. An outline of the steps: as §3
Data set [7] deals with Streptococcus pyogenes. Description: Antibacterial activity against macrolide, licosamide and streptogramin inducible-resistance Streptococcus pyogenes 11 by broth microdilution method. The data set is classed as functional. An outline of the steps:
as §3

Data set [8] concerns Streptococcus pneumoniae. Description: Antibacterial activity against constitutive MLS-resistance Streptococcus pneumoniae 58 by broth microdilution method. It counts as functional. In short, it runs like this:
as §3

In data set [9] the test system is Streptococcus pyogenes. Description: Antibacterial activity against constitutive MLS resistance Streptococcus pyogenes 166 GR-Micro by broth microdilution method. The data set is classed as functional. An outline of the steps:
as §3

Data set [10] deals with Haemophilus influenzae. Kind of data set: Antibacterial activity against Haemophilus influenzae ATCC 49247 by broth microdilution method. It counts as functional. An outline of the steps: as §1
In data set [11] the test system is Moraxella catarrhalis. Description: Antibacterial activity against Moraxella catarrhalis ATCC 23246 by broth microdilution method. It counts as functional. An outline of the steps: as §1
The subject of data set [12] is Rattus norvegicus. Kind of data set: Clearance in Sprague-Dawley rat blood as % of liver blood flow at 30 mg/kg, po and 5 mg/kg, iv. It counts as ADME, organism-based. The following applies: in vivo. In short, it runs like this:
(§4)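 Po/iv crossover study in male Sprague-Dawley rats. Target doses were 30 mg/kg po (fasted) and 5 mg/kg iv (fed). Compound was given as a solution in 1.0% DMSO and 20% (w/v) Encapsin, in saline for iv or water for po, pH 3.5–4.0. Blood was sampled at several timepoints up to 1800 min and hemolyzed 1:1 with water.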

Data set [13] in a line: Volume of distribution at steady state in Sprague-Dawley rat blood at 30 mg/kg, po and 5 mg/kg, iv. The following applies: whole blood, read-out: Vdss. It counts as ADME, organism-based. An outline of the steps: as §4
Data set [14] in a line: Oral bioavailability in Sprague-Dawley rat blood at 30 mg/kg. The following applies: whole blood. It counts as ADME, organism-based. An outline of the steps:
as §4

The subject of data set [15] is Rattus norvegicus. Description: Liver blood flow in Sprague-Dawley rat blood at 30 mg/kg, po and 5 mg/kg, iv. The following applies: in vivo. The data set is classed as ADME, organism-based. In short, it runs like this: as §4

A word on the bioavailability: it is dose-corrected exposure relative to a reference, in per cent. Read a low bioavailability as poor availability. With `CC[C@H]1OC(=O)[C@H](C)[C@@H](O[C@H]2C[C@@](C)(OC)[C@@H](OC(=O)CCOCCOCCCc3ccc4c(c3)c(=O)c(C(=O)O)cn4CC)[C@H](C)O2)[C@H](C)[C@@H](O[C@@H]2O[C@H](C)C[C@H](N(C)C)[C@H]2O)[C@](C)(O)C[C@@H](C)CN(C)[C@H](C)[C@@H](O)[C@]1(C)O`, the MIC in [1] was at most 0.125 µg/mL; in data set [2], 0.25 µg/mL (≈ 0.223 µM); in data set [3], at most 0.125 µg/mL; in data set [4], at most 0.125 µg/mL; in [5], 0.25 µg/mL (≈ 0.223 µM); in [6], 0.25 µg/mL (≈ 0.223 µM). The MIC was at most 0.125 µg/mL in data set [7]; at most 0.125 µg/mL in [8]; at most 0.125 µg/mL in data set [9]; 1 µg/mL (≈ 0.891 µM) in data set [10]; at most 0.125 µg/mL in [11]. The compound also had an MIC50 in data set [10] of 1 µg/mL (≈ 0.891 µM). Also, the MIC90 in data set [10] came to 2 µg/mL (≈ 1.78 µM). Further, in data set [12], the “Fraction of Liver Blood Flow” value was 35%. Moreover, the Vd in data set [13] was determined as 10.4 L/kg. Besides, in [14], the bioavailability is 22%.

`CC[C@H]1OC(=O)[C@H](C)[C@@H](O[C@H]2C[C@@](C)(OC)[C@@H](OC(=O)CCOCCOCCCc3ccc4c(c3)c(=O)c(C(=O)O)cn4C3CC3)[C@H](C)O2)[C@H](C)[C@@H](O[C@@H]2O[C@H](C)C[C@H](N(C)C)[C@H]2O)[C@](C)(O)C[C@@H](C)CN(C)[C@H](C)[C@@H](O)[C@]1(C)O`: the MIC is at most 0.125 µg/mL in [1]; at most 0.125 µg/mL in data set [2]; at most 0.125 µg/mL in [3]; at most 0.125 µg/mL in [4]; at most 0.125 µg/mL in [5]; 0.25 µg/mL (≈ 0.22 µM) in [6]. Moreover, the MIC in data set [7] was at most 0.125 µg/mL; in data set [8], at most 0.125 µg/mL; in [9], 0.5 µg/mL (≈ 0.441 µM); in data set [10] it was 2 µg/mL (≈ 1.76 µM); in [11] it was 0.5 µg/mL (≈ 0.441 µM). The compound further displayed an MIC50 in data set [10] of 1 µg/mL (≈ 0.882 µM). Further, the MIC90 in data set [10] stood at 2 µg/mL (≈ 1.76 µM). In data set [15], this compound displayed an LBF of 43%. In data set [13], the Vd was 10.5 L/kg. In data set [14], this compound displayed a bioavailability of 16%.

For `CCCn1cc(C(=O)O)c(=O)c2cc(CCCOCCOCCC(=O)O[C@H]3[C@H](C)O[C@@H](O[C@H]4[C@H](C)[C@@H](O[C@@H]5O[C@H](C)C[C@H](N(C)C)[C@H]5O)[C@](C)(O)C[C@@H](C)CN(C)[C@H](C)[C@@H](O)[C@](C)(O)[C@@H](CC)OC(=O)[C@@H]4C)C[C@@]3(C)OC)ccc21`, the MIC in data set [1], in data set [2], in data set [3], in data set [4], in data set [5] and in data set [6] was at most 0.125 µg/mL each time. Besides, the MIC in data set [7] is at most 0.125 µg/mL; in [8], at most 0.125 µg/mL; in data set [9], 0.25 µg/mL (≈ 0.22 µM); in [10], 1 µg/mL (≈ 0.88 µM); in [11], 0.5 µg/mL (≈ 0.44 µM). This compound registered an MIC50 in [10] of 1 µg/mL (≈ 0.88 µM). For the same compound, the MIC90 in data set [10] stood at 2 µg/mL (≈ 1.76 µM).

With `CC[C@H]1OC(=O)[C@H](C)[C@@H](O[C@@H]2O[C@@H](C)C[C@](C)(OC)[C@H]2OC(=O)CCOCCOCCCc2ccc3c(c2)c(=O)c(C(=O)O)cn3CC)[C@H](C)[C@@H](O[C@@H]2O[C@H](C)C[C@H](N(C)C)[C@H]2O)[C@](C)(OC)C[C@@H](C)C(=O)[C@H](C)[C@H]2N(C)C(=O)O[C@]12C`, the MIC is at most 0.125 µg/mL in data set [1]; 0.5 µg/mL (≈ 0.431 µM) in data set [2]; at most 0.125 µg/mL in [3]; at most 0.125 µg/mL in [4]; 0.25 µg/mL (≈ 0.215 µM) in [5]; at most 0.125 µg/mL in [6]. The MIC in data set [7] is at most 0.125 µg/mL; in data set [8] it was at most 0.125 µg/mL; in data set [9] it was at most 0.125 µg/mL; in data set [10], 1 µg/mL (≈ 0.862 µM); in data set [11] it was at most 0.125 µg/mL.

As to `CC[C@H]1OC(=O)[C@H](C)[C@@H](O[C@@H]2O[C@@H](C)C[C@](C)(OC)[C@H]2OC(=O)CCOCCOCCCc2ccc3c(c2)c(=O)c(C(=O)O)cn3CC)[C@H](C)[C@@H](O[C@@H]2O[C@H](C)C[C@H](N(C)C)[C@H]2O)[C@](C)(O)C[C@@H](C)/C(=N\OCOCCOC)[C@H](C)[C@@H](O)[C@]1(C)O`, the MIC was 0.5 µg/mL (≈ 0.413 µM) in data set [1]; 1 µg/mL (≈ 0.826 µM) in [2]; at most 0.125 µg/mL in [3]; at most 0.125 µg/mL in data set [4]; 8 µg/mL (≈ 6.61 µM) in data set [5]; 0.5 µg/mL (≈ 0.413 µM) in data set [6]. Also, the MIC in data set [7] was at most 0.125 µg/mL; in [8], 1 µg/mL (≈ 0.826 µM); in data set [9], 1 µg/mL (≈ 0.826 µM); in [10] it was 4 µg/mL (≈ 3.3 µM); in data set [11], 1 µg/mL (≈ 0.826 µM).

Regarding `CC[C@H]1OC(=O)[C@H](C)[C@@H](O[C@@H]2O[C@@H](C)C[C@](C)(OC)[C@H]2OC(=O)CCOCCOCCCc2ccc3c(c2)c(=O)c(C(=O)O)cn3CC)[C@H](C)[C@@H](O[C@@H]2O[C@H](C)C[C@H](N(C)C)[C@H]2O)[C@](C)(OC)C[C@@H](C)C(=O)[C@H](C)[C@H]2NC(=O)O[C@@]21C`, the MIC in [1], in [2], in data set [3], in [4], in [5] and in data set [6] was at most 0.125 µg/mL throughout. For the same compound, the MIC in data set [7] is at most 0.125 µg/mL; in data set [8], at most 0.125 µg/mL; in data set [9], at most 0.125 µg/mL; in [10] it was 1 µg/mL (≈ 0.872 µM); in [11], 1 µg/mL (≈ 0.872 µM). The compound further came in with an MIC50 in data set [10] of 2 µg/mL (≈ 1.74 µM). The compound further gave an MIC90 in [10] of 4 µg/mL (≈ 3.49 µM).

In the case of `CC[C@H]1OC(=O)[C@H](C)[C@@H](O[C@H]2C[C@@](C)(OC)[C@@H](O)[C@H](C)O2)[C@H](C)[C@@H](O[C@@H]2O[C@H](C)C[C@H](N(C)C)[C@H]2O)[C@](C)(O)C[C@@H](C)CN(C)[C@H](C)[C@@H](O)[C@]1(C)O` [AZITHROMYCIN], the MIC in data set [1] was 0.5 µg/mL (≈ 0.668 µM); in data set [2], above 64 µg/mL; in data set [3], 8 µg/mL (≈ 10.7 µM); in data set [4], 8 µg/mL (≈ 10.7 µM); in data set [5], above 64 µg/mL; in data set [6], above 64 µg/mL. For the same compound, the MIC in data set [7] was above 64 µg/mL; in data set [8], above 64 µg/mL; in data set [9] it was above 64 µg/mL; in data set [10], 1 µg/mL (≈ 1.34 µM); in data set [11] it was at most 0.125 µg/mL. For the same compound, the MIC50 in data set [10] is 1 µg/mL (≈ 1.34 µM). The MIC90 in data set [10] worked out at 2 µg/mL (≈ 2.67 µM).

In the case of `CC[C@H]1OC(=O)[C@H](C)C(=O)[C@H](C)[C@@H](O[C@@H]2O[C@H](C)C[C@H](N(C)C)[C@H]2O)[C@](C)(OC)C[C@@H](C)C(=O)[C@H](C)[C@H]2N(CCCCn3cnc(-c4cccnc4)c3)C(=O)O[C@]12C` [TELITHROMYCIN], the MIC is at most 0.125 µg/mL in [1]; at most 0.125 µg/mL in data set [2]; 0.25 µg/mL (≈ 0.308 µM) in data set [3]; 0.5 µg/mL (≈ 0.616 µM) in data set [4]; at most 0.125 µg/mL in data set [5]; 0.25 µg/mL (≈ 0.308 µM) in data set [6]. Further, the MIC in data set [7] was at most 0.125 µg/mL; in data set [8], 0.25 µg/mL (≈ 0.308 µM); in data set [9], 16 µg/mL (≈ 19.7 µM); in [10], 2 µg/mL (≈ 2.46 µM); in data set [11], at most 0.125 µg/mL.
